Active and inactive are the calls of the source. The calls are words filed in the database; no cut-off is given here.
Key:
[1] = test system: Human immunodeficiency virus 1; experiment: Antiviral activity against HIV1 Ba-L in human MDM assessed as inhibition integration of virus to host cell genome at 0.3125 to 10 uM; assay type: functional, organism-based
MDM [2] = experiment: Inhibition of Vpu ion channel in 0.01 MOI HIV1 Ba-L infected in 7 days differentiated human MDM cells assessed as number of gag copy; assay type: cell-based; conditions: Human immunodeficiency virus 1
Summary of the method: (§1)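 MDM differentiated for 7, 10 or 14 days were infected with HIV-1 Ba-L across a range of MOIs, washed three times with PBS and cultured 7 days with 10 μM compound or equal-volume DMSO. On day 7 postinfection, supernatant RT activity was measured (and infectivity on TZM-bl cells). Cell lysates went to real-time PCR for LTR-gag DNA, normalised to albumin copies.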

[3] = Cytotoxicity against human MDM cells assessed as cell viability at 0 to 10 uM by MTT assay; assay type: cell-based; conditions: read-out: Activity
Summary of the method: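 Infected day 14 MDM were exposed to compound, up to 10 μM in parallel antiviral assays or extended to 1,000 μM for TC50. On day 7, half the medium was removed and 100 μg MTT added per well for 5 h at 37°C. Formazan was dissolved in acidified isopropanol with 10% Triton X-100 and A560 read. Viability was expressed vs DMSO controls; TC50 by nonlinear regression (n = 3).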

[4] = test system: Human immunodeficiency virus 1; experiment: Antiviral activity against HIV1 Ba-L in human MDM assessed as inhibition integration of virus to host cell genome at 10 nM; assay type: functional, organism-based
MDM [5] = experiment: Inhibition of Vpu ion channel in 0.01 MOI HIV1 Ba-L infected in 14 days differentiated human MDM cells assessed as number of gag copy; assay type: cell-based; conditions: Human immunodeficiency virus 1; summary of the method: as §1
MDM [6] = experiment: Inhibition of Vpu ion channel in 0.05 MOI HIV1 Ba-L infected in 10 days differentiated human MDM cells assessed as number of gag copy; assay type: cell-based; conditions: Human immunodeficiency virus 1; summary of the method: as §1
PBMC [7] = experiment: Inhibition of Vpu ion channel in 0.05 MOI HIV1 NL4-3 infected in human PBMC cells assessed as viral inhibition measured after 7 days by […]; conditions: Human immunodeficiency virus 1
[8] = test system: Human immunodeficiency virus 1; experiment: Antiviral activity against HIV1 Ba-L in human MDM assessed as inhibition integration of virus to host cell genome at 10 nM by RT assay; assay type: functional; conditions: Human immunodeficiency virus 1, Ba-L
[9] = Inhibition of Vpu ion channel in HIV1 92TH001 in human MDM assessed as inhibition of vrius release; design: species or system Human immunodeficiency virus 1
[10] = test system: Human immunodeficiency virus 1; experiment: (§2) Inhibition of Vpu ion channel in HIV1 Ba-L in human MDM assessed as inhibition of vrius release
Summary of the method: (§3)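 Day 14 MDM were infected with HIV-1 Ba-L for 3 h, washed three times and cultured with compound from 10 to 0 μM (0 μM containing matched DMSO). Day 7 supernatants were assayed for RT activity and converted to percent of virus control. EC50 came from nonlinear regression; n = 6 experiments, each in triplicate.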

[11] = as §2; design: species or system Human immunodeficiency virus 1; summary of the method: as §3
MDM [12] = experiment: Inhibition of Vpu ion channel in 0.001 MOI HIV1 Ba-L infected in 14 days differentiated human MDM cells assessed as viral inhibition by TZM-bl infectivity assay; assay type: cell-based; conditions: Human immunodeficiency virus 1; summary of the method: as §1
[13] = Inhibition of Vpu ion channel in HIV1 MDR3761 in human MDM assessed as inhibition of vrius release; design: species or system Human immunodeficiency virus 1
MDM [14] = experiment: Inhibition of Vpu ion channel in 0.05 MOI HIV1 Ba-L acutely infected in 14 days differentiated human MDM cells assessed as viral release after 7 days relative to control; assay type: cell-based; conditions: Human immunodeficiency virus 1
Summary of the method: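 Day 14 MDM were acutely infected with HIV-1 Ba-L at MOI 0.05 for 3 h, washed three times with PBS, then cultured a further 7 days in DMEM10+ with 10 μM compound or equal DMSO. Virus release was measured as supernatant RT activity on day 21 of culture, relative to DMSO controls.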

PBMC [15] = experiment: Inhibition of Vpu ion channel in 0.05 MOI HIV1 NL4-3 infected in human PBMC cells assessed as viral inhibition measured at 5 uM after 7 days by […]; conditions: Human immunodeficiency virus 1
MT2 = experiment: Inhibition of Vpu ion channel in 0.05 MOI HIV1 infected in MT2 cells assessed as viral inhibition measured after 7 days by […]; conditions: Human immunodeficiency virus 1
MDM [16] = experiment: Inhibition of Vpu ion channel in 0.05 MOI HIV1 Ba-L chronically infected in 10-14 days differentiated human MDM cells assessed as viral inhibition after 5 days post treatment relative to control; assay type: cell-based; conditions: Human immunodeficiency virus 1
Summary of the method: (§4)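 Chronic infection model: MDM were incubated with HIV-1 Ba-L for 3 h and left 7 days unwashed, then washed three times and given a single 10 μM dose (DMSO control). Supernatants were sampled routinely for RT activity. In the washout arm, compound was removed and cells kept drug-free for an additional 20 days.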

MDM [17] = experiment: Inhibition of Vpu ion channel in 0.05 MOI HIV1 Ba-L chronically infected in 10-14 days differentiated human MDM cells assessed as viral inhibition after 1 day relative to control; assay type: cell-based; conditions: Human immunodeficiency virus 1; summary of the method: as §4
[18] = test system: Human immunodeficiency virus 2; experiment: Antiviral activity against 0.05 MOI HIV2 cytopathic strain chronically infected in 7-14 days differentiated human MDM cells assessed as viral inhibition measured after 7 days; assay type: functional
Summary of the method: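 Day 14 MDM from three seronegative donors were infected at MOI 0.05 for 7 days, then washed free of extracellular virus. Cultures then ran a further 7 days with or without 10 μM BIT225, from day 21. Day 28 supernatants were assayed by RT activity ELISA. Percent inhibition was taken versus untreated controls, as mean of three donors.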

[19] = Inhibition of Vpu ion channel in HIV1 93BR029 in human MDM assessed as inhibition of vrius release; design: species or system Human immunodeficiency virus 1
[20] = test system: Human immunodeficiency virus 2; experiment: Antiviral activity against 0.05 MOI HIV2 chronically infected in 7-14 days differentiated human MDM cells assessed as viral inhibition measured after 7 days; assay type: functional, organism-based
Summary of the method: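 Day 14 MDM from 3 seronegative donors were infected with HIV-2, or with HIV-1 Ba-L as a positive control, at MOI 0.05 for 7 days. Cells were then washed free of extracellular virus and cultured ± 10 μM compound for a further 7 days. Day 28 supernatants were assayed for RT activity by chemiluminescent ELISA, with recombinant RT as the standard.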

[21] = Inhibition of Vpu ion channel in HIV1 5705.72 in human MDM assessed as inhibition of vrius release; design: species or system Human immunodeficiency virus 1
PBMC [22] = experiment: Inhibition of Vpu ion channel in 0.05 MOI HIV1 NL4-3 infected in human PBMC cells assessed as viral inhibition measured at 10 uM after 7 days by […]; conditions: Human immunodeficiency virus 1
MDM [23] = experiment: Inhibition of Vpu ion channel in 0.001 to 0.01 MOI HIV1 Ba-L infected in 10 days differentiated human MDM cells assessed as viral inhibition by RT assay; assay type: cell-based; conditions: Human immunodeficiency virus 1; summary of the method: as §1

In the case of `Cn1cc(-c2cccc3cc(C(=O)NC(=N)N)ccc23)cn1`, the Activity [1] is reported as “inactive”, the Activity (MDM [2]) is reported as 1160 and the viability at up to 10 µM [3] is reported as over 96%. For the same compound, the Activity [4] was “Active”, the Activity (MDM [5]) was 98 and the Activity (MDM [6]) was “Active”. The inhibition (PBMC [7]) was 95.8%, the inhibition at 0.01 µM [8] was 99% and the EC50 [9] was 1500 nM. For the same compound, the Activity [10] was “Dose-dependent effect”, the EC50 [11] was 2250 nM and the inhibition (MDM [12]) was 90.3%. For the same compound, the EC50 [13] was 5100 nM, the inhibition (MDM [14]) was 38% and the inhibition (PBMC [15]) was 25.7%. The inhibition (MT2) was 38.8%, the inhibition (MDM [16]) was 91.5% and the inhibition (MDM [17]) was 60.7%. For the same compound, the “inhibition (INH)” value [18] was 6.1%, the EC50 [19] was 1900 nM and the Activity [20] was “inactive”. For the same compound, the EC50 [21] was 5100 nM, the inhibition (PBMC [22]) was 56.8% and the inhibition (MDM [23]) was 82%.

Source: ChEMBL document CHEMBL1240369, “Antiviral efficacy of the novel compound BIT225 against HIV-1 release from human macrophages” (Antimicrob Agents Chemother, 2010)
